In ChEMBL document CHEMBL1157639, “Identification of inhibitors of drug-resistant Candida albicans strains from a library of bicyclic peptidomimetic compounds” (2010):
One block for each compound: values may come before it.

Key:
[1] = molecular target: Secreted aspartic protease 2 (Candida albicans) (UniProt P0CS83); assay: Inhibition of Candida albicans SAP2 at 20 uM by spectrophotometry relative to pepstatin A
Method in brief: (§1)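 Sample was mixed with 1% (w/v) BSA substrate in 50 mM sodium citrate, pH 3.2, plus SAP2 protease (1 μg/mL stock solution) and incubated 30 min at 37 °C. The reaction was stopped with 10% TCA, kept 30 min on ice, and centrifuged; supernatant A280 was read. Percent inhibition was taken from ΔOD, with control proteinase minus proteinase plus pepstatin A set as 100%.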

Candida albicans [2] = assay: Antifungal activity against pharmacoresistant Candida albicans AIDS68 infected in Wistar rat estrogen-dependent fungal vaginitis model assessed as fungal burden at 10 uM administered intravaginally 48 hrs after fungal infection measured on day 5 after infection; format: functional, Vagina
Method in brief: (§2)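 Oophorectomized female Wistar rats (80-100 g) got 0.5 mg estradiol benzoate s.c. Six days later they were inoculated intravaginally with >10⁷ YPD-grown yeast cells (28 °C, washed, hemocytometer-counted) in 0.1 mL saline. Treatment was given intravaginally at 1, 24 and 48 h post-challenge. Burden was counted by culturing 100 μL vaginal fluid on Sabouraud-chloramphenicol (50 μg/mL) agar, as CFU/mL ×1000, through day 28.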

Candida albicans [3] = assay: Antifungal activity against Candida albicans SA40 infected in Wistar rat estrogen-dependent fungal vaginitis model assessed as fungal burden at 10 uM administered intravaginally 48 hrs after fungal infection measured on day 21 after infection; format: functional, Vagina
Method in brief: (§3)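 Oophorectomized female Wistar rats (80-100 g), given 0.5 mg estradiol benzoate subcutaneously, were challenged intravaginally six days later with >10⁷ YPD-grown yeast cells in 0.1 mL saline. Compound at 10 μM was instilled intravaginally at 1, 24 and 48 h post-challenge. Vaginal fluid samples (100 μL) were plated on Sabouraud agar with chloramphenicol (50 μg/mL), and burden was expressed as CFU/mL ×1000.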

Candida albicans [4] = assay: Antifungal activity against pharmacoresistant Candida albicans AIDS68 infected in Wistar rat estrogen-dependent fungal vaginitis model assessed as fungal burden at 10 uM administered intravaginally 1 hr after fungal infection measured on day 1 after infection; format: functional, Vagina; method in brief: as §2
Candida albicans [5] = assay: Antifungal activity against Candida albicans SA40 infected in Wistar rat estrogen-dependent fungal vaginitis model assessed as fungal burden at 10 uM administered intravaginally 48 hrs after fungal infection measured on day 5 after infection; format: functional, Vagina; method in brief: as §3
Candida albicans [6] = assay: Antifungal activity against Candida albicans SA40 infected in Wistar rat estrogen-dependent fungal vaginitis model assessed as fungal burden at 10 uM administered intravaginally 24 hrs after fungal infection measured on day 2 after infection; format: functional, Vagina; method in brief: as §3
Candida albicans [7] = assay: Antifungal activity against Candida albicans SA40 infected in Wistar rat estrogen-dependent fungal vaginitis model assessed as fungal burden at 10 uM administered intravaginally 48 hrs after fungal infection measured on day 28 after infection; format: functional, Vagina; method in brief: as §2
Candida albicans [8] = assay: Antifungal activity against pharmacoresistant Candida albicans AIDS68 infected in Wistar rat estrogen-dependent fungal vaginitis model assessed as fungal burden at 10 uM administered intravaginally 48 hrs after fungal infection measured on day 14 after infection; format: functional, Vagina; method in brief: as §2
Candida albicans [9] = assay: Antifungal activity against Candida albicans SA40 infected in Wistar rat estrogen-dependent fungal vaginitis model assessed as fungal burden at 10 uM administered intravaginally 48 hrs after fungal infection measured on day 7 after infection; format: functional, Vagina; method in brief: as §3
[10] = molecular target: Secreted aspartic protease 2 (Candida albicans) (UniProt P0CS83); assay: Inhibition of Candida albicans SAP2 at 0.02 uM by spectrophotometry relative to pepstatin A; method in brief: as §1
Candida albicans [11] = assay: Antifungal activity against pharmacoresistant Candida albicans AIDS68 infected in Wistar rat estrogen-dependent fungal vaginitis model assessed as fungal burden at 10 uM administered intravaginally 48 hrs after fungal infection measured on day 28 after infection; format: functional, Vagina; method in brief: as §2
Candida albicans [12] = assay: Antifungal activity against pharmacoresistant Candida albicans AIDS68 infected in Wistar rat estrogen-dependent fungal vaginitis model assessed as fungal burden at 10 uM administered intravaginally 24 hrs after fungal infection measured on day 2 after infection; format: functional, Vagina; method in brief: as §2
Candida albicans [13] = assay: Antifungal activity against Candida albicans SA40 infected in Wistar rat estrogen-dependent fungal vaginitis model assessed as fungal burden at 10 uM administered intravaginally 1 hr after fungal infection measured within 1 day of infection; format: functional, Vagina; method in brief: as §2
[14] = molecular target: Secreted aspartic protease 2 (Candida albicans) (UniProt P0CS83); assay: Inhibition of Candida albicans SAP2 at 2 uM by spectrophotometry relative to pepstatin A; method in brief: as §1
Candida albicans [15] = assay: Antifungal activity against Candida albicans SA40 infected in Wistar rat estrogen-dependent fungal vaginitis model assessed as fungal burden at 10 uM administered intravaginally 48 hrs after fungal infection measured on day 14 after infection; format: functional, Vagina; method in brief: as §3
Candida albicans [16] = assay: Antifungal activity against pharmacoresistant Candida albicans AIDS68 infected in Wistar rat estrogen-dependent fungal vaginitis model assessed as fungal burden at 10 uM administered intravaginally 48 hrs after fungal infection measured on day 7 after infection; format: functional, Vagina; method in brief: as §2
[17] = molecular target: Secreted aspartic protease 2 (Candida albicans) (UniProt P0CS83); assay: Inhibition of Candida albicans SAP2 at 10 uM by spectrophotometry relative to pepstatin A; method in brief: as §1
Candida albicans [18] = assay: Antifungal activity against Candida albicans SA40 infected in Wistar rat estrogen-dependent fungal vaginitis model assessed as fungal burden at 10 uM administered intravaginally 1 hr after fungal infection measured on day 1 after infection; format: functional, Vagina; method in brief: as §3
Candida albicans [19] = assay: Antifungal activity against pharmacoresistant Candida albicans AIDS68 infected in Wistar rat estrogen-dependent fungal vaginitis model assessed as fungal burden at 10 uM administered intravaginally 48 hrs after fungal infection measured on day 21 after infection; format: functional, Vagina; method in brief: as §2
[20] = molecular target: Secreted aspartic protease 2 (Candida albicans) (UniProt P0CS83); assay: Inhibition of Candida albicans SAP2 at 0.2 uM by spectrophotometry relative to pepstatin A; method in brief: as §1
[21] = molecular target: Secreted aspartic protease 2 (Candida albicans) (UniProt P0CS83); assay: Inhibition of Candida albicans SAP2 at 10 uM by spectrophotometry; method in brief: as §1

Chain of Secreted aspartic protease 2 (Candida albicans) (P0CS83 57-398 limits assumed): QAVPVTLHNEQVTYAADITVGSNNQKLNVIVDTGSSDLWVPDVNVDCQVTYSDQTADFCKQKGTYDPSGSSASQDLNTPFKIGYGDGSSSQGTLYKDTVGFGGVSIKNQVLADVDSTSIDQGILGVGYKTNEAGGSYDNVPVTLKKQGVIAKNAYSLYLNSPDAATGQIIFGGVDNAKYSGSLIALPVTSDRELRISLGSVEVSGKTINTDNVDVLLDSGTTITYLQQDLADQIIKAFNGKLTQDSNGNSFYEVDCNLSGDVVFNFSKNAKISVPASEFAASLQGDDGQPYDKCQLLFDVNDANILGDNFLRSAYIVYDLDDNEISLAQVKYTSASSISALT

inhibition [1]: 29%
SMILES: O=C(N[C@@H](CO)Cc1ccccc1)[C@@H]1O[C@H]2CN(Cc3ccccc3)C(=O)[C@@H]1O2

inhibition [1]: 29%
SMILES: CC(C)C[C@H](CO)NC(=O)[C@@H]1O[C@H]2CN(Cc3ccccc3)C(=O)[C@H]1O2

SMILES: CC(C)C[C@@H](CO)NC(=O)[C@@H]1O[C@H]2CN(Cc3ccccc3)C(=O)[C@@H]1O2
Activity (Candida albicans [2]): 26.8 ×10³ CFU/ml
Activity (Candida albicans [3]): 4.2 ×10³ CFU/ml
Activity (Candida albicans [4]): 61.6 ×10³ CFU/ml
Activity (Candida albicans [5]): 35.8 ×10³ CFU/ml
Activity (Candida albicans [6]): 58 ×10³ CFU/ml
Activity (Candida albicans [7]): 2.2 ×10³ CFU/ml
Activity (Candida albicans [8]): 11.2 ×10³ CFU/ml
Activity (Candida albicans [9]): 28.8 ×10³ CFU/ml
inhibition [10]: 1.4%
Activity (Candida albicans [11]): 0 ×10³ CFU/ml
Activity (Candida albicans [12]): 55.4 ×10³ CFU/ml
Activity (Candida albicans [13]): 100 ×10³ CFU/ml
inhibition [14]: 6.9%
Activity (Candida albicans [15]): 14 ×10³ CFU/ml
Activity (Candida albicans [16]): 22.8 ×10³ CFU/ml
inhibition [17]: 61%
Activity (Candida albicans [18]): 61 ×10³ CFU/ml
inhibition [1]: 71%

SMILES: O=C([C@@H]1O[C@H]2CN(Cc3ccccc3)C(=O)[C@@H]1O2)N1CCCCC1
Activity (Candida albicans [2]): 40.6 ×10³ CFU/ml
Activity (Candida albicans [3]): 8 ×10³ CFU/ml
Activity (Candida albicans [4]): 71.8 ×10³ CFU/ml
Activity (Candida albicans [5]): 39.2 ×10³ CFU/ml
Activity (Candida albicans [6]): 57.6 ×10³ CFU/ml
Activity (Candida albicans [7]): 1.2 ×10³ CFU/ml
Activity (Candida albicans [8]): 12.8 ×10³ CFU/ml
Activity (Candida albicans [19]): 3.4 ×10³ CFU/ml
Activity (Candida albicans [9]): 30.6 ×10³ CFU/ml
inhibition [10]: 0%
Activity (Candida albicans [11]): 0 ×10³ CFU/ml
Activity (Candida albicans [12]): 62.6 ×10³ CFU/ml
Activity (Candida albicans [13]): >100 ×10³ CFU/ml
inhibition [14]: 50%
Activity (Candida albicans [15]): 14.4 ×10³ CFU/ml
Activity (Candida albicans [16]): 23.2 ×10³ CFU/ml
inhibition [20]: 19%
inhibition [17]: 67%
Activity (Candida albicans [18]): 70 ×10³ CFU/ml
inhibition [1]: 74%

inhibition [1]: 23%
SMILES: O=C(NCCCO)[C@@H]1O[C@H]2CN(Cc3ccccc3)C(=O)[C@@H]1O2

inhibition [1]: 71%
SMILES: O=C(NCCO)[C@@H]1O[C@H]2CN(Cc3ccccc3)C(=O)[C@@H]1O2

inhibition [1]: 31%
SMILES: O=C(N[C@@H](CO)c1ccccc1)[C@@H]1O[C@H]2CN(Cc3ccccc3)C(=O)[C@@H]1O2

inhibition [1]: 50%
SMILES: O=C([C@H]1O[C@H]2CN(Cc3ccccc3)C(=O)[C@@H]1O2)N1CCCCC1

inhibition [1]: 60%
SMILES: CC(C)C[C@H](CO)NC(=O)[C@H]1O[C@@H]2CN(Cc3ccccc3)C(=O)[C@@H]1O2

inhibition [1]: 35%
SMILES: CC(C)C[C@@H](CO)N(Cc1ccccc1)C(=O)[C@@H]1O[C@H]2CN(Cc3ccccc3)C(=O)[C@@H]1O2

inhibition [21]: 17%
inhibition [17]: 87%
SMILES: CCOC(=O)C1CCN(C(=O)[C@@H]2O[C@@H]3O[C@H]2C(=O)N(Cc2ccccc2)[C@H]3Cc2ccccc2)CC1

inhibition [21]: 2%
inhibition [17]: 6%
SMILES: O=C([C@@H]1O[C@H]2CN(Cc3ccccc3)C[C@@H]1O2)N1CCOCC1
